Measurements as given in ChEMBL document CHEMBL1145040, “Biaryl analogues of conformationally constrained tricyclic tropanes as potent and selective norepinephrine reuptake inhibitors: synthesis and evaluation of their uptake inhibition at monoamine transporter sites” (J Med Chem, 2003).

Assays:
[1] = molecular target: Sodium-dependent dopamine transporter (Rattus norvegicus, UniProt P23977); assay: Ability to inhibit [3H]DA reuptake at dopamine transporter from rat brain
Procedure, shortened: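 Rat brain P2 synaptosomes in modified KRH buffer (pH 7.4, nialamide); drug preincubation 30 min at 4 °C, then 15 min at 37 °C. [3H]DA (~5 nM final) uptake for 5 min, ended with cold sodium-free buffer, GF/C filtration and scintillation counting.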

[2] = molecular target: Norepinephrine transporter (Rattus norvegicus, UniProt Q9WTR4); assay: Ability to inhibit [3H]NE reuptake at norepinephrine transporter from rat brain
Procedure, shortened: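 Synaptosomes (P2, rat brain) in modified KRH buffer (pH 7.4, nialamide) with drug, 30 min at 4 °C then 15 min at 37 °C. [3H]NE (9 nM final) uptake for 5 min; terminated by cold sodium-free buffer, GF/C filtration and scintillation counting. Specific uptake defined with 3 μM desipramine.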

[3] = molecular target: Sodium-dependent serotonin transporter (Rattus norvegicus, UniProt P31652); assay: Ability to inhibit [3H]5-HT reuptake at serotonin transporter from rat brain
Procedure, shortened: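 P2 synaptosomes from rat brain in modified KRH buffer (pH 7.4, nialamide), preincubated with drug 30 min at 4 °C, then 15 min at 37 °C. [3H]5-HT (~5 nM final) added for 5 min; stopped with cold sodium-free buffer, then GF/C filtration and scintillation counting. Nonspecific uptake set with 10 μM fluoxetine.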

[4] = molecular target: Monoamine transporters; Norepinephrine & serotonin (Rattus norvegicus) (UniProt P31652+Q9WTR4); assay: Uptake ratio at norepinephrine to serotonin transporters from rat brain
Procedure, shortened: (§1)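 Selectivity ratios calculated from Ki values of the rat brain synaptosomal [3H]DA, [3H]5-HT and [3H]NE uptake inhibition assays.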

[5] = molecular target: Monoamine transporters; serotonin & dopamine (Rattus norvegicus) (UniProt P31652+P23977); assay: Uptake ratio at serotonin to dopamine transporters from rat brain; procedure, shortened: as §1
[6] = molecular target: Monoamine transporters; Norepininephrine & dopamine (Rattus norvegicus) (UniProt P23977+Q9WTR4); assay: Uptake ratio at norepinephrine to dopamine transporters from rat brain; procedure, shortened: as §1

Sodium-dependent serotonin transporter, sequence (P31652 whole entry): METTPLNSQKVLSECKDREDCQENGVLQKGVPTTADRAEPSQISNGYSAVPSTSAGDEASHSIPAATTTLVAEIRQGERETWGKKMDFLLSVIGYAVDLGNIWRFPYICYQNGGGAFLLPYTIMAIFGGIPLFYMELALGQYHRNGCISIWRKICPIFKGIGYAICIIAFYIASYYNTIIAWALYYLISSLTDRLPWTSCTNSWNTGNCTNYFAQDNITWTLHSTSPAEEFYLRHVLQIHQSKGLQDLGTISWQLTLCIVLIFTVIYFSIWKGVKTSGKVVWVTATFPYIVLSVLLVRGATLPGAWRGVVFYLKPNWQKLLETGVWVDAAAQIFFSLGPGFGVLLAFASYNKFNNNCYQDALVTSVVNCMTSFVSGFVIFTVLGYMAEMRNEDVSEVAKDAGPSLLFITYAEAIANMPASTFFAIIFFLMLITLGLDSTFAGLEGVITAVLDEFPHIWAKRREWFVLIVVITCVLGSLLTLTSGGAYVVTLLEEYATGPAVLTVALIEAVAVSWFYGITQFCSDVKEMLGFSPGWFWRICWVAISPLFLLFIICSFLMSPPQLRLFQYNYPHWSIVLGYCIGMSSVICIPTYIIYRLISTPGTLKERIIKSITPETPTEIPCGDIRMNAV
Monoamine transporters; serotonin & dopamine (Rattus norvegicus), sequence (P23977 whole entry, looked up): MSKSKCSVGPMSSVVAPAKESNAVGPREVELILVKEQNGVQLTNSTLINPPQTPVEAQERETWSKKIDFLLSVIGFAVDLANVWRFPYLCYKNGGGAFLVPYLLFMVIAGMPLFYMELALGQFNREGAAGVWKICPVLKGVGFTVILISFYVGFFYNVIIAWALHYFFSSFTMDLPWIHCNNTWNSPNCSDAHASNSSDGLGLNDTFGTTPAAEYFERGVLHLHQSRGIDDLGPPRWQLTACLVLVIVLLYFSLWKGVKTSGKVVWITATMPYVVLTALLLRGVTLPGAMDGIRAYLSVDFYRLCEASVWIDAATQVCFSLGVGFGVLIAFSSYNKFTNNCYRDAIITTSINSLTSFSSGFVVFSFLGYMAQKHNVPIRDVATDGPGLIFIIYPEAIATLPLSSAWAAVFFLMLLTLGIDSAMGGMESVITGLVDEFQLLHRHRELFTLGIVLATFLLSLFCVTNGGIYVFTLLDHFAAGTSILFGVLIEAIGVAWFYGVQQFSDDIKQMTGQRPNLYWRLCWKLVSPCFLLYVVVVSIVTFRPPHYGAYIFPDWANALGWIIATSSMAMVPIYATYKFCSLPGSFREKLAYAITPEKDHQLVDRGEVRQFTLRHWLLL
Monoamine transporters; serotonin & dopamine (Rattus norvegicus), sequence (P31652 whole entry, looked up): as the sequence (P31652 whole entry) above
Sodium-dependent dopamine transporter, sequence (P23977 whole entry): as the sequence (P23977 whole entry, looked up) above
Norepinephrine transporter, sequence (Q9WTR4 whole entry): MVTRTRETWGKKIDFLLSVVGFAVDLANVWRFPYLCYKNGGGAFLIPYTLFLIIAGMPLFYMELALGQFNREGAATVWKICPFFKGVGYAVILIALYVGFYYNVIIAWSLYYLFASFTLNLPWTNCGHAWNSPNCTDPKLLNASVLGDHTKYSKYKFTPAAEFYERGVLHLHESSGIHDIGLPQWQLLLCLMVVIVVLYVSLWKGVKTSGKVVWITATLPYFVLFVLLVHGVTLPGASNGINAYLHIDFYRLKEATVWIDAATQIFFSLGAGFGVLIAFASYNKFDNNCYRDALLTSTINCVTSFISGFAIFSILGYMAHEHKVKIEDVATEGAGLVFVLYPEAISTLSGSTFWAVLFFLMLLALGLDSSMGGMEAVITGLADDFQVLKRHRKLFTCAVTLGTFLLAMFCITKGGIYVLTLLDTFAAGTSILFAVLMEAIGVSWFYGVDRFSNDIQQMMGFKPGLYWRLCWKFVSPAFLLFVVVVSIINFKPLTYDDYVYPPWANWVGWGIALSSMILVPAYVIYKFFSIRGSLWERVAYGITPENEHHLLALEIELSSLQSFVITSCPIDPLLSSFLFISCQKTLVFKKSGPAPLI

| Structure (SMILES) | Ki [1] [nM] | Ki [2] [nM] | Ki [3] [nM] | Ratio [4] | Ratio [5] | Ratio [6] |
| --- | --- | --- | --- | --- | --- | --- |
| COC(=O)C1C2CCC3CCC1N(C/C2=C\c1ccc(-c2ccc(C)cc2)cc1)C3 (centres undefined) | 214 | 22.7 | 1490 | 0.02 | 6.97 | 0.11 |
| COC(=O)C1C2CCC3CCC1N(C/C2=C\c1ccc(-c2ccc(C#N)cc2)cc1)C3 (centres undefined) | 47 | 32.4 | 909 | 0.04 | 19.3 | 0.69 |
| COC(=O)C1C2CCC3CCC1N(C/C2=C\c1ccc(-c2ccc(OC)cc2)cc1)C3 (centres undefined) | 841 | 39 | 3390 | 0 | 4.04 | 0.05 |
| COC(=O)C1C2CCC3CCC1N(C/C2=C\c1ccc(-c2ccc(I)cc2)cc1)C3 (centres undefined) | 377 | 114 | 660 |  | 1.75 | 0.3 |
| COC(=O)C1C2CCC3CCC1N(C/C2=C\c1ccc(-c2ccc(OC)cc2)s1)C3 (centres undefined) | 317 | 10.3 | 531 | 0.02 | 1.43 | 0.03 |
| COC(=O)C1C2CCC3CCC1N(C/C2=C\c1ccc(-c2ccsc2)cc1)C3 (centres undefined) | 277 | 20.5 | 145 | 0.14 | 0.52 | 0.07 |
| COC(=O)C1C2CCC3CCC1N(C/C2=C\c1ccc(-c2ccco2)cc1)C3 (centres undefined) | 98 | 13.9 | 248 | 0.06 | 2.54 | 0.14 |
| COC(=O)C1C2CCC3CCC1N(C/C2=C\c1ccc(-c2ccc(C)s2)cc1)C3 (centres undefined) | 674 | 22.5 | 200 | 0.11 | 0.3 |  |
| COC(=O)[C@@H]1C2CCC3CCC1N(C/C2=C\c1ccc(-c2ccccc2)cc1)C3 (some centres undefined) | 477 | 12 | 614 | 0.02 | 1.29 | 0.02 |
| O=C(OCC1C2CCC3CCC1N(C/C2=C\c1ccc(-c2ccc(Cl)c(Cl)c2)c(Cl)c1)C3)c1ccccc1 (centres undefined) | 5640 | > 10000 | 956 |  | 0.17 |  |
| COC(=O)C1C2CCC3CCC1N(C/C2=C\c1ccc(-c2ccc(C(F)(F)F)cc2)cc1)C3 (centres undefined) | 3130 | 1150 | 2210 | 0.52 | 0.71 | 0.37 |
| COC(=O)C1C2CCC3CCC1N(C/C2=C\c1ccc(-n2cccc2)cc1)C3 (centres undefined) | 568 | 45.9 | 149 | 0.31 | 0.26 | 0.08 |
| COC(=O)C1C2CCC3CCC1N(C/C2=C\c1ccc(-c2ccc(Cl)cc2)cc1)C3 (centres undefined) | 417 | 739 | 1260 | 0.59 | 3.03 | 1.77 |
| COC(=O)C1C2CCC3CCC1N(C/C2=C\c1ccc(-c2cc(Cl)cc(Cl)c2)cc1)C3 (centres undefined) | 106 | 61 | 383 | 0.16 | 3.62 | 0.58 |
| OC[C@@H]1C2CCC3CCC1N(C/C2=C\c1ccc(-c2ccccc2)cc1)C3 (some centres undefined) | 1300 | 183 | 1540 | 0.12 | 1.19 | 0.14 |
| COC(=O)C1C2CCC3CCC1N(C/C2=C\c1ccc(-c2ccccc2)s1)C3 (centres undefined) | 179 | 13.5 | 71 | 0.19 | 0.4 | 0.08 |
| COC(=O)C1C2CCC3CCC1N(C/C2=C\c1ccc(-c2ccc(Cl)cc2Cl)cc1)C3 (centres undefined) | 1590 | 466 | 393 | 1.19 | 0.25 | 0.29 |
| COC(=O)C1C2CCC3CCC1N(C/C2=C\c1ccc(-c2ccc(Cl)c(Cl)c2)cc1)C3 (centres undefined) | 236 | 9.7 | 239 | 0.04 | 1.01 | 0.04 |
| COC(=O)C1C2CCC3CCC1N(C/C2=C\c1ccc(-c2ccc(N(C)C)cc2)cc1)C3 (centres undefined) | 1050 | 57.9 | 1000 | 0.06 | 0.95 | 0.05 |
| COC(=O)C1C2CCC3CCC1N(C/C2=C\c1ccc(-c2cccs2)cc1)C3 (centres undefined) | 155 | 19.8 | 73 | 0.27 | 0.47 | 0.13 |
| COC(=O)C1C2CCC3CCC1N(C/C2=C\c1ccc(-c2ccccc2)c(Cl)c1)C3 (centres undefined) | 4260 | 991 | 366 | 2.71 | 0.09 | 0.23 |
| CC(=O)OCC1C2CCC3CCC1N(C/C2=C\c1ccc(-c2ccccc2)cc1)C3 (centres undefined) | 165 | 57 | 46 | 1.24 | 0.28 | 0.35 |
| COC(=O)C1C2CCC3CCC1N(C/C2=C\c1ccc(-c2cccc(Cl)c2)cc1)C3 (centres undefined) | 89 | 17.5 | 213 | 0.08 | 2.4 | 0.2 |
